Data as given in ChEMBL document CHEMBL4033605 (J Nat Prod, 2017).
The source made the active and inactive calls. The rule behind the calls is not given here. Where a SMILES comes first, the peptide text is derived from it.

Columns and labels:
MCF7 [1] = assay: Cytotoxic activity against human MCF7 cells assessed as zone diffusion inhibition by measuring distance to perimeter (diffusion distance units) at 9 umol by disk diffusion soft agar colony inhibition assay (reference value: 0 unit); assay type: functional
[2] = target: Dipeptidyl peptidase 4 (Homo sapiens) (UniProt P27487); assay: Inhibition of human recombinant DPP4 at <3.33 uM using H-Gly-Pro AMC substrate incubated for 30 mins by spectrophotometry
Chain of Dipeptidyl peptidase 4 (Homo sapiens) (P27487 whole entry, looked up, the tested form may be a part): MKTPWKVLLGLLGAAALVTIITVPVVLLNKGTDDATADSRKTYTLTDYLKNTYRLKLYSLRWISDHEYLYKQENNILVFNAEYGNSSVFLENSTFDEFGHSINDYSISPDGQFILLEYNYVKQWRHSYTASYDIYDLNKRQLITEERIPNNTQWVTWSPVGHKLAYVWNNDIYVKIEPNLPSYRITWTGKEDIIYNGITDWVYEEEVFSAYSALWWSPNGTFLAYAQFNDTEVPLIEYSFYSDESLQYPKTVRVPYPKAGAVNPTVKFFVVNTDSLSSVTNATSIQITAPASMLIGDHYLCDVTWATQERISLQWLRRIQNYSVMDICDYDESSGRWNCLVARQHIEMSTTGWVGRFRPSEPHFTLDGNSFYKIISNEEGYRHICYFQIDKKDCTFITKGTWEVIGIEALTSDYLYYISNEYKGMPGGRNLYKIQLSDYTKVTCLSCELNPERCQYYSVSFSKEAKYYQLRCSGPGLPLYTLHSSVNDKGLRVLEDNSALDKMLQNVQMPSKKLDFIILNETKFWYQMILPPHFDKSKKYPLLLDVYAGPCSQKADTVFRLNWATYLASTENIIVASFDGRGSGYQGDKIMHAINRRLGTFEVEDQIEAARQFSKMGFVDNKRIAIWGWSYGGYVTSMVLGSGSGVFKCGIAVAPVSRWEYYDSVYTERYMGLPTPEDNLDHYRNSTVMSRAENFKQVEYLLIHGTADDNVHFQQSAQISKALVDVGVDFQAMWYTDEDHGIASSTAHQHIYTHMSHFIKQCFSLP
In short: (§1)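 Human recombinant DPP4 was assayed in 20 mM Tris-HCl pH 8.0 with 100 mM NaCl and 1 mM EDTA. Compound in DMSO was tested at 10 µM final, with three-fold serial dilutions down to 1.5 nM. H-Gly-Pro-AMC substrate was added as a 200 µM solution. After 30 min at 37 °C, fluorescence was read at excitation 355 and emission 455 nm. Background wells had no enzyme. All conditions were run in triplicate.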

CCRF-CEM [3] = assay: Cytotoxic activity against human CEM cells assessed as zone diffusion inhibition by measuring distance to perimeter (diffusion distance units) at 36 umol by disk diffusion soft agar colony inhibition assay (reference value: 0 unit); assay type: functional
[4] = Cytotoxic activity against human H125 cells assessed as zone diffusion inhibition by measuring distance to perimeter (diffusion distance units) at 36 umol by disk diffusion soft agar colony inhibition assay (reference value: 0 unit); assay type: functional
PANC-1 = assay: Cytotoxic activity against human PANC1 cells assessed as zone diffusion inhibition by measuring distance to perimeter (diffusion distance units) at 36 umol by disk diffusion soft agar colony inhibition assay (reference value: 0 unit); assay type: functional
[5] = Cytotoxic activity against human U251N cells assessed as zone diffusion inhibition by measuring distance to perimeter (diffusion distance units) at 9 umol by disk diffusion soft agar colony inhibition assay (reference value: 0 unit); assay type: functional
MCF7 [6] = assay: Cytotoxic activity against human MCF7 cells assessed as zone diffusion inhibition by measuring distance to perimeter (diffusion distance units) at 36 umol by disk diffusion soft agar colony inhibition assay (reference value: 0 unit); assay type: functional
[7] = Cytotoxic activity against human H116 cells assessed as zone diffusion inhibition by measuring distance to perimeter (diffusion distance units) at 36 umol by disk diffusion soft agar colony inhibition assay (reference value: 0 unit); assay type: functional
CCRF-CEM [8] = assay: Cytotoxic activity against human CEM cells assessed as zone diffusion inhibition by measuring distance to perimeter (diffusion distance units) at 9 umol by disk diffusion soft agar colony inhibition assay (reference value: 0 unit); assay type: functional
HCT-116 = assay: Cytotoxic activity against human HCT116 cells incubated for 48 hrs by MTT assay; assay type: functional, cell-based; conditions: HCT-116, 48 h
OVCAR-5 = assay: Cytotoxic activity against human OVCAR5 cells assessed as zone diffusion inhibition by measuring distance to perimeter (diffusion distance units) at 36 umol by disk diffusion soft agar colony inhibition assay (reference value: 0 unit); assay type: functional
LNCaP [9] = assay: Cytotoxic activity against human LNCAP cells assessed as zone diffusion inhibition by measuring distance to perimeter (diffusion distance units) at 36 umol by disk diffusion soft agar colony inhibition assay (reference value: 0 unit); assay type: functional
LNCaP [10] = assay: Cytotoxic activity against human LNCAP cells assessed as zone diffusion inhibition by measuring distance to perimeter (diffusion distance units) at 9 umol by disk diffusion soft agar colony inhibition assay (reference value: 0 unit); assay type: functional
[11] = Cytotoxic activity against human U251N cells assessed as zone diffusion inhibition by measuring distance to perimeter (diffusion distance units) at 36 umol by disk diffusion soft agar colony inhibition assay (reference value: 0 unit); assay type: functional
[12] = target: Dipeptidyl peptidase 4 (Homo sapiens) (UniProt P27487); assay: Inhibition of human recombinant DPP4 at 10 uM using H-Gly-Pro AMC substrate incubated for 30 mins by spectrophotometry; in short: as §1
[13] = Cytotoxic activity against human H116 cells assessed as zone diffusion inhibition by measuring distance to perimeter (diffusion distance units) at 9 umol by disk diffusion soft agar colony inhibition assay (reference value: 0 unit); assay type: functional
CFU-GM [14] = assay: Cytotoxic activity against human CFU-GM cells assessed as zone diffusion inhibition by measuring distance to perimeter (diffusion distance units) at 36 umol by disk diffusion soft agar colony inhibition assay (reference value: 0 unit); assay type: functional
[15] = Cytotoxic activity against human H125 cells assessed as zone diffusion inhibition by measuring distance to perimeter (diffusion distance units) at 9 umol by disk diffusion soft agar colony inhibition assay (reference value: 0 unit); assay type: functional
CFU-GM [16] = assay: Cytotoxic activity against human CFU-GM cells assessed as zone diffusion inhibition by measuring distance to perimeter (diffusion distance units) at 9 umol by disk diffusion soft agar colony inhibition assay (reference value: 0 unit); assay type: functional
NCI-H460 = assay: Cytotoxic activity against human H460 cells incubated for 48 hrs by MTT assay; assay type: functional, cell-based; conditions: NCI-H460, 48 h

Row | Compound | inhibition zone (IZ) (MCF7 [1]) | inhibition [2] | inhibition zone (IZ) (CCRF-CEM [3]) | inhibition zone (IZ) [4] | inhibition zone (IZ) (PANC-1) | inhibition zone (IZ) [5] | inhibition zone (IZ) (MCF7 [6]) | inhibition zone (IZ) [7] | inhibition zone (IZ) (CCRF-CEM [8]) | IC50 (HCT-116) | inhibition zone (IZ) (OVCAR-5) | inhibition zone (IZ) (LNCaP [9]) | inhibition zone (IZ) (LNCaP [10]) | inhibition zone (IZ) [11] | inhibition [12] | inhibition zone (IZ) [13] | inhibition zone (IZ) (CFU-GM [14]) | inhibition zone (IZ) [15] | inhibition zone (IZ) (CFU-GM [16]) | IC50 (NCI-H460)
1 | CC[C@H](C)[C@@H]1NC(=O)[C@@H]2CCCN2C(=O)[C@H](Cc2ccccc2)NC(=O)[C@H](C(C)C)NC(=O)[C@H](CC(C)C)NC(=O)[C@@H]2CCCN2C(=O)[C@@H]2CCCN2C(=O)[C@H](Cc2ccccc2)NC1=O (cyclo(LVFPIFPP)) | 300 U | inactive | 600 U | 550 U | 200 U | 300 U | 500 U | 600 U | 350 U | < 10000 nM | 200 U | 500 U | 300 U | 500 U | 15.7% | 200 U | 700 U | 300 U | 400 U | 
2 | COc1cccc2c1C(=O)c1c(O)c3c(c(O)c1C2=O)C[C@@](O)(C(=O)CO)C[C@@H]3O[C@H]1C[C@H](N)[C@H](O)[C@H](C)O1 [DOXORUBICIN] |  |  |  |  |  |  |  |  |  |  |  |  |  |  |  |  |  |  |  | 200 nM
